Source: ChEMBL document CHEMBL1144062, “A new tyrosine kinase inhibitor from the marine brown alga Stypopodium zonale” (J Nat Prod, 1999)
Activity calls are given as the source filed them. The rule behind the calls is not given here.

Legend:
[1] = target: Tyrosine-protein kinase Lck (Homo sapiens, UniProt P06239); test: Inhibition of tyrosine kinase p56-lck
Priestia megaterium = test: Antibacterial activity against Bacillus megaterium at 50 ug/disk; format: functional; settings: for zone of inhibition at 50 µg/disc: read-out: IZ
In short: (§1)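 Agar diffusion assay: 50 µg of compound applied per filter disk on seeded agar. The read-out is the inhibition zone, measured in mm from the edge of the filter disk.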

Escherichia coli = test: Antibacterial activity against Escherichia coli at 50 ug/disk; format: functional; settings: for zone of inhibition at 50 µg/disc: read-out: IZ; in short: as §1
[2] = system: Aspergillus pseudoglaucus; test: Antifungal activity against Eurotium repens at 50 ug/disk; format: functional; settings: for zone of inhibition at 50 µg/disc: read-out: IZ; in short: as §1
Fusarium oxysporum = test: Antifungal activity against Fusarium oxysporum at 50 ug/disk; format: functional; in short: as §1
Microbotryum violaceum = test: Antifungal activity against Ustilago violacea at 50 ug/disk; format: functional; in short: as §1
Mycotypha microspora = test: Antifungal activity against Mycotypha microspora at 50 ug/disk; format: functional; in short: as §1
[Chlorella] fusca = Antialgal activity against Chlorella fusca at 50 ug/disk; format: functional; settings: Scenedesmus fuscus; for zone of inhibition at 50 µg/disc: read-out: IZ; in short: as §1
[3] = target: Human immunodeficiency virus type 1 reverse transcriptase (Human immunodeficiency virus 1) (UniProt Q72547); test: Inhibition of HIV1 RT

SMILES	IC50 [1] [µM]	zone of inhibition at 50 µg/disc (Priestia megaterium) [mm]	zone of inhibition at 50 µg/disc (Escherichia coli) [mm]	Activity [2]	Activity (Fusarium oxysporum)	Activity (Microbotryum violaceum)	Activity (Mycotypha microspora)	zone of inhibition at 50 µg/disc ([Chlorella] fusca) [mm]	Activity [3]	zone of inhibition at 50 µg/disc [2] [mm]	zone of inhibition at 50 µg/disc (Fusarium oxysporum; read-out: IZ) [mm]	zone of inhibition at 50 µg/disc (Microbotryum violaceum; read-out: IZ) [mm]	zone of inhibition at 50 µg/disc (Mycotypha microspora; read-out: IZ) [mm]	Activity ([Chlorella] fusca)	Activity [1]	Activity (Priestia megaterium)	Activity (Escherichia coli)
COc1cc(C)c(O)c(C[C@]2(C)[C@H]3CCC(=C(C)C)[C@@H](CCC(=O)O)[C@]3(C)CC[C@H]2C)c1 [ATOMARIC ACID]	208	1	1	inactive	inactive	inactive	inactive	5	inactive	–	–	–	–	–	–	–	–
CCOC(=O)c1ccccc1C(=O)OCC [DIETHYL PHTHALATE]	–	10	–	–	–	–	–	13	–	–	–	–	–	–	–	–	–
Clc1ccc(COC(Cn2ccnc2)c2ccc(Cl)cc2Cl)c(Cl)c1 (stereo unspecified) [MICONAZOLE]	–	–	–	–	–	–	–	4	–	20	3	32	5	–	–	–	–
CC1=CC(=O)C=C(C[C@]2(C)[C@H]3CCC(=C(C)C)[C@@H](CCC(=O)O)[C@]3(C)CC[C@H]2C)C1=O [STYPOQUINONIC ACID]	187	1	1	inactive	inactive	inactive	inactive	–	inactive	–	–	–	–	inactive	–	–	–
Cc1cc(O)cc2c1O[C@@]1(C)CC[C@@H]3[C@@]4(C)CC[C@H](O)C(C)(C)[C@@H]4CC[C@@]3(C)[C@@H]1C2 [TAONDIOL]	–	–	–	–	–	–	–	–	inactive	2	–	–	–	inactive	inactive	inactive	inactive
